Series [1] concerns Human immunodeficiency virus 2. Nature of the series: Antiviral activity against Human immunodeficiency virus 2 ROD infected in C8166 cells assessed as reduction in virus-induced cytopathic effect after 3 days by syncytium reduction assay. The conditions noted are these: Human immunodeficiency virus 2, ISOLATE ROD, C8166, 72 h. It counts as functional, organism-based. An outline of the steps:
(§1)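 C8166 cells (4 × 10^5/mL) infected at MOI 0.06 in presence of serial compound dilutions; AZT as drug control. Cultured 3 days at 37 °C, syncytia (multinucleated giant cells) counted under inverted microscope; EC50 = concentration blocking syncytium formation by 50%. Mean of at least two separate experiments.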

Series [2] is described as follows: Cytotoxicity against human C8166 cells by MTT assay. It counts as cell-based. The method, boiled down: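 MTT colorimetric assay on C8166 cells, absorbance read at 570/630 nm; CC50 (concentration reducing viable cells by 50%) taken from dose-response curve. Mean of at least two separate experiments.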
Series [3] can be described thus: Selectivity index, ratio of CC50 for human C8166 cells to EC50 for wild type HIV1 IIIB infected in C8166 cells. It counts as toxicity, cell-based. The conditions noted are these: read-out: Ratio CC50/EC50. The method, boiled down:
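SI computed as CC50 (MTT, C8166 cells) divided by EC50 against HIV-1 IIIB from syncytium reduction in C8166 cells at MOI 0.06, 3 days at 37 °C.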

Series [4] deals with Human immunodeficiency virus 1. Nature of the series: Antiviral activity against 0.06 MOI Human immunodeficiency virus 1 IIIB A17 harboring reverse transcriptase K103N and Y181C double mutant infected in C8166 cells assessed as reduction in virus-induced cytopathic effect after 3 days by syncytium reduction assay. It is filed as functional, organism-based. As to conditions: Human immunodeficiency virus 1, IIIB A17, C8166, 72 h. An outline of the steps: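 C8166 cells (4 × 10^5/mL) infected with HIV-1 IIIB A17 (K103N+Y181C) at MOI 0.06 in presence of graded compound concentrations; AZT drug control. Cultured 3 days at 37 °C, syncytia (multinucleated giant cells) counted under inverted microscope; EC50 as concentration blocking syncytium formation by 50%. Mean of at least two separate experiments.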

Series [5] concerns Human immunodeficiency virus 1. Nature of the series: Antiviral activity against 0.06 MOI Human immunodeficiency virus 1 IIIB infected in C8166 cells assessed as reduction in virus-induced cytopathic effect after 3 days by syncytium reduction assay. It is filed as functional, organism-based. As to conditions: C8166, 72 h. An outline of the steps: as §1

The structures appear in SMILES notation.

Regarding `Cc1cc(S(N)(=O)=O)ccc1NC(=O)COc1ccc(Cl)cc1C(=O)c1cc(Cl)cc(C#N)c1`, the results for the EC50 in series [1], in series [4] and in series [5] were 2.18 µM, 0.00138 µM and 0.00068 µM, respectively. In addition, the CC50 in series [2] is more than 386 µM. Besides, the selectivity ratio in series [3] is more than 567000.
On the same counts, the results for `Cc1cc(S(N)(=O)=O)ccc1NC(=O)COc1ccc(F)cc1Oc1ccc2cc(C#N)ccc2c1` are 166 µM, 1.02 µM, 0.0388 µM, more than 396 µM and more than 10200.
For the compound `Cc1cc(S(N)(=O)=O)ccc1NC(=O)COc1ccc(F)cc1Oc1ccc2cc(Br)ccc2c1Cl`, the 50% effective concentration (EC50) is 11.5 µM in series [1], 1.2 µM in series [4] and 0.1 µM in series [5]. In addition, the CC50 in series [2] stood at 195 µM. In addition, in series [3], the selectivity ratio came out at 1950.
Consider `Cc1cc(S(N)(=O)=O)ccc1NC(=O)COc1ccc(Cl)cc1Oc1c(C)cc2ccccc2c1Cl`, for which the EC50 in series [1] was 3 µM; in series [4], 1.07 µM; in series [5], 0.0731 µM. Moreover, the cytotoxic concentration (CC50) in series [2] turned out to be 42.6 µM. The selectivity ratio in series [3] was determined as 583.
Consider `Cc1cc(S(N)(=O)=O)ccc1NC(=O)COc1ccc(F)cc1Oc1ccc2ccccc2c1Br`, for which the EC50 in series [1] amounted to 6.17 µM; in series [4], 1.59 µM; in series [5], 0.0858 µM. The CC50 in series [2] came to 39.5 µM. Moreover, the selectivity ratio in series [3] was found to be 460.
With `Cc1cc(S(N)(=O)=O)ccc1NC(=O)COc1ccc(F)cc1Oc1cc2ccccc2cc1C`, the EC50 stood at 126 µM in series [1], 1.09 µM in series [4] and 0.14 µM in series [5]. The same compound returned a CC50 in series [2] of 66.9 µM. The selectivity ratio in series [3] worked out at 476.
On the same counts, the results for `Cc1cc(S(N)(=O)=O)ccc1NC(=O)COc1ccc(F)cc1Oc1ccc2ccccc2c1Cl` are 136 µM, 3.09 µM, 0.186 µM, 47.1 µM and 254.
In the case of `Cc1cn([C@H]2C[C@H](N=[N+]=[N-])[C@@H](CO)O2)c(=O)[nH]c1=O` [ZIDOVUDINE], the figures for the EC50 in series [1], in series [4] and in series [5] were 0.129 µM, 0.00812 µM and 0.0106 µM, respectively. In series [2], this compound returned a CC50 of 5600 µM. In addition, the selectivity ratio in series [3] was determined as 529000.
On the same counts, the results for `Cc1cc(S(N)(=O)=O)ccc1NC(=O)COc1ccc(F)cc1Oc1ccc2ccccc2c1C` are 26.4 µM, 1.15 µM, 0.183 µM, 56.1 µM and 306.
On to `Cc1cc(S(N)(=O)=O)ccc1NC(=O)COc1ccc(F)cc1Oc1ccc2cc(Br)ccc2c1`, for which the results for the 50% effective concentration (EC50) in series [1], in series [4] and in series [5] were 96 µM, 1.77 µM and 0.181 µM, respectively. Also, the cytotoxic concentration (CC50) in series [2] was more than 358 µM. Moreover, in series [3], the selectivity ratio is more than 1970.
On the same counts, the results for `Cc1cc(S(N)(=O)=O)ccc1NC(=O)COc1ccc(Cl)cc1Oc1ccc2cc(Br)ccc2c1` are 20 µM, 2.49 µM, 0.244 µM, 31.3 µM and 128.
On the same counts, the results for `Cc1cc(S(N)(=O)=O)ccc1NC(=O)COc1ccc(Cl)cc1Oc1cc2ccccc2cc1C` are 20.7 µM, 0.76 µM, 0.0584 µM, 76.7 µM and 1310.
On the same counts, the results for `Cc1cc(S(N)(=O)=O)ccc1NC(=O)COc1ccc(F)cc1Oc1cccc2ccccc12` are 17 µM, 1.68 µM, 0.137 µM, 33.1 µM and 240.
For `Cc1cc(S(N)(=O)=O)ccc1NC(=O)COc1ccc(Cl)cc1Oc1ccc2ccccc2c1Cl`, the values for the EC50 in series [1], in series [4] and in series [5] were 13.3 µM, 1.73 µM and 0.169 µM, respectively. The compound further yielded a CC50 in series [2] of 40.7 µM. In addition, in series [3], the selectivity ratio amounted to 241.
On the same counts, the results for `Cc1cc(S(N)(=O)=O)ccc1NC(=O)COc1ccc(F)cc1Oc1ccc2cc(C#N)ccc2c1Cl` are 235 µM, 0.54 µM, 0.00472 µM, 39.7 µM and 8410.
On the same counts, the results for `Cc1cc(S(N)(=O)=O)ccc1NC(=O)COc1ccc(F)cc1Oc1c(C)cc2ccccc2c1Cl` are 18.8 µM, 1.39 µM, 0.198 µM, 55.6 µM and 280.
On the same counts, the results for `Cc1cc(S(N)(=O)=O)ccc1NC(=O)COc1ccc(F)cc1Oc1ccc2ccccc2c1` are 96.6 µM, 3.29 µM, 0.0455 µM, 68.5 µM and 1510.
As to `Cc1cc(S(N)(=O)=O)ccc1NC(=O)COc1ccc(Cl)cc1Oc1ccc2ccccc2c1Br`, the concentration giving a half-maximal response (EC50) in series [1] worked out at 137 µM; in series [4], 1.34 µM; in series [5] it was 0.0879 µM. This compound registered a cytotoxic concentration (CC50) in series [2] of 48.1 µM. For the same compound, the selectivity ratio in series [3] turned out to be 547.
On the same counts, the results for `Cc1cc(S(N)(=O)=O)ccc1NC(=O)COc1ccc(Cl)cc1Oc1ccc2cc(C#N)ccc2c1` are more than 383 µM, 2.33 µM, 0.117 µM, more than 383 µM and more than 3290.
On the same counts, the results for `Cc1cc(S(N)(=O)=O)ccc1NC(=O)COc1ccc(Cl)cc1Oc1ccc2ccccc2c1` are 27.3 µM, 1.79 µM, 0.0791 µM, 119 µM and 1500.
In the case of `Cc1cc(S(N)(=O)=O)ccc1NC(=O)COc1ccc(F)cc1Oc1ccc2cccc(F)c2c1`, the EC50 in series [1] was determined as 66.3 µM; in series [4], 1.45 µM; in series [5], 0.0924 µM. In series [2], the 50% cytotoxic concentration (CC50) worked out at 171 µM. In addition, in series [3], the selectivity ratio worked out at 1850.
Consider `Cc1cc(S(N)(=O)=O)ccc1NC(=O)COc1ccc(F)cc1Oc1ccc2cc(C#N)ccc2c1Br`, for which the values for the half-maximal effective concentration (EC50) in series [1], in series [4] and in series [5] were 4.4 µM, 0.82 µM and 0.0046 µM, respectively. The cytotoxic concentration (CC50) in series [2] stood at 35.3 µM. Moreover, the selectivity ratio in series [3] came out at 7670.

Values taken from ChEMBL document CHEMBL1806390, “Synthesis and biological evaluation of naphthyl phenyl ethers (NPEs) as novel nonnucleoside HIV-1 reverse transcriptase inhibitors” (Bioorg Med Chem, 2011).
